# Measured values from ChEMBL document CHEMBL4270599, “Synthesis of a 3'-C-ethynyl-β-d-ribofuranose purine nucleoside library: Discovery of C7-deazapurine analogs as potent antiproliferative nucleosides” (Eur J Med Chem, 2018).
# pIC50: −log10 of the molar value.
# Experiments:
# EKVX = assay: Cytotoxicity against human EKVX cells after 48 hrs by SRB assay; type: functional
# NCI-H322M = assay: Cytotoxicity against human NCI-H322M cells after 48 hrs by SRB assay; type: functional
# HCC 2998 = assay: Cytotoxicity against human HCC2998 cells after 48 hrs by SRB assay; type: functional; conditions: HCC 2998, 48 h
# SF-539 = assay: Cytotoxicity against human SF539 cells after 48 hrs by SRB assay; type: functional; conditions: SF-539, 48 h
# Malme-3M = assay: Cytotoxicity against human MALME-3M cells after 48 hrs by SRB assay; type: functional
# MDA-MB-435 = assay: Cytotoxicity against human MDA-MB-435 cells after 48 hrs by SRB assay; type: functional; conditions: MDA-MB-435, 48 h
# ACHN [1] = assay: Cytotoxicity against human ACHN cells after 48 hrs by SRB assay; type: functional
# MCF7 = assay: Cytotoxicity against human MCF7 cells after 48 hrs by SRB assay; type: functional; conditions: MCF7, 48 h
# NCI-H522 = assay: Growth inhibition of human NCI-H522 cells assessed as cell growth at 10^-8 M incubated for 48 hrs by sulforhodamine B assay relative to control; type: functional; conditions: NCI-H522, 48 h, read-out: Activity
# SF-295 = assay: Growth inhibition of human SF295 cells assessed as cell growth at 10^-8 M incubated for 48 hrs by sulforhodamine B assay relative to control; type: functional; conditions: SF-295, 48 h, read-out: Activity
# SK-MEL-5 = assay: Growth inhibition of human SK-MEL-5 cells assessed as cell growth at 10^-8 M incubated for 48 hrs by sulforhodamine B assay relative to control; type: functional; conditions: SK-MEL-5, 48 h, read-out: Activity
# IGROV-1 [2] = assay: Growth inhibition of human IGROV1 cells assessed as cell growth at 10^-8 M incubated for 48 hrs by sulforhodamine B assay relative to control; type: functional; conditions: IGROV-1, 48 h, read-out: Activity
# 786-0 = assay: Growth inhibition of human 786-0 cells assessed as cell growth at 10^-8 M incubated for 48 hrs by sulforhodamine B assay relative to control; type: functional; conditions: 786-0, 48 h, read-out: Activity
# A498 = assay: Growth inhibition of human A498 cells assessed as cell growth at 10^-8 M incubated for 48 hrs by sulforhodamine B assay relative to control; type: functional; conditions: A498, 48 h, read-out: Activity
# DU-145 [3] = assay: Growth inhibition of human DU145 cells assessed as cell growth at 10^-8 M incubated for 48 hrs by sulforhodamine B assay relative to control; type: functional; conditions: DU-145, 48 h, read-out: Activity
# K562 [4] = assay: Growth inhibition of human K562 cells assessed as cell growth at 10^-7 M incubated for 48 hrs by sulforhodamine B assay relative to control; type: functional; conditions: K562, 48 h, read-out: Activity
# COLO 205 = assay: Growth inhibition of human COLO205 cells assessed as cell growth at 10^-7 M incubated for 48 hrs by sulforhodamine B assay relative to control; type: functional; conditions: COLO 205, 48 h, read-out: Activity
# U-251 = assay: Growth inhibition of human U251 cells assessed as cell growth at 10^-7 M incubated for 48 hrs by sulforhodamine B assay relative to control; type: functional; conditions: U-251, 48 h, read-out: Activity
# SK-MEL-28 = assay: Growth inhibition of human SK-MEL-28 cells assessed as cell growth at 10^-7 M incubated for 48 hrs by sulforhodamine B assay relative to control; type: functional; conditions: SK-MEL-28, 48 h, read-out: Activity
# HT-29 = assay: Growth inhibition of human HT-29 cells assessed as cell growth at 10^-6 M incubated for 48 hrs by sulforhodamine B assay relative to control; type: functional; conditions: HT-29, 48 h, read-out: Activity
# KM12 = assay: Growth inhibition of human KM12 cells assessed as cell growth at 10^-6 M incubated for 48 hrs by sulforhodamine B assay relative to control; type: functional; conditions: KM12, 48 h, read-out: Activity
# ACHN [5] = assay: Growth inhibition of human ACHN cells assessed as cell growth at 10^-6 M incubated for 48 hrs by sulforhodamine B assay relative to control; type: functional; conditions: read-out: Activity
# DU-145 [6] = assay: Growth inhibition of human DU145 cells assessed as cell growth at 10^-6 M incubated for 48 hrs by sulforhodamine B assay relative to control; type: functional; conditions: DU-145, 48 h, read-out: Activity
# NCI-H226 = assay: Growth inhibition of human NCI-H226 cells assessed as cell growth at 10^-5 M incubated for 48 hrs by sulforhodamine B assay relative to control; type: functional; conditions: NCI-H226, 48 h, read-out: Activity
# NCI-H23 = assay: Growth inhibition of human NCI-H23 cells assessed as cell growth at 10^-5 M incubated for 48 hrs by sulforhodamine B assay relative to control; type: functional; conditions: NCI-H23, 48 h, read-out: Activity
# HCT-116 = assay: Growth inhibition of human HCT116 cells assessed as cell growth at 10^-5 M incubated for 48 hrs by sulforhodamine B assay relative to control; type: functional; conditions: HCT-116, 48 h, read-out: Activity
# CCRF-CEM = assay: Growth inhibition of human CCRF-CEM cells assessed as cell growth at 10^-4 M incubated for 48 hrs by sulforhodamine B assay relative to control; type: functional; conditions: read-out: Activity
# K562 [7] = assay: Growth inhibition of human K562 cells assessed as cell growth at 10^-4 M incubated for 48 hrs by sulforhodamine B assay relative to control; type: functional; conditions: K562, 48 h, read-out: Activity
# IGROV-1 [8] = assay: Growth inhibition of human IGROV1 cells assessed as cell growth at 10^-4 M incubated for 48 hrs by sulforhodamine B assay relative to control; type: functional; conditions: IGROV-1, 48 h, read-out: Activity
# HMEC-1 = assay: Antiproliferative activity against HMEC1 cells after 4 days by Coulter counter method; type: cell-based; conditions: Homo sapiens, HMEC-1, 96 h
# In short: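 Primary HUVEC, primary HMVEC-d and the HMEC-1 line seeded at 20,000 cells/well in gelatin-coated plates in EC growth medium (EGM2). After overnight incubation, 5-fold compound dilutions added. Cells proliferated four days with compound, then trypsinized and counted by Coulter counter to derive IC₅₀.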
# [9] = read-out: pLC50 (the source's name) (converted)
# [10] = read-out: LC50 (the source's name)
smiles,measurement,setting,value
C#C[C@@]1(O)[C@@H](CO)O[C@@H](n2cc(I)c3c(N)ncnc32)[C@@H]1O,GI50,EKVX; read-out: GI50,0.395 to 0.421 µM
same,TGI,EKVX; read-out: TGI,4.04 to 7.14 µM
same,CC50,EKVX; [9],> 100 µM
same,GI50,NCI-H322M; read-out: GI50,0.405 to 0.683 µM
same,TGI,NCI-H322M; read-out: TGI,7.49 to 42.8 µM
same,CC50,NCI-H322M; [9],> 100 µM
same,GI50,HCC 2998; read-out: GI50,0.221 to 0.267 µM
same,CC50,HCC 2998; [10],> 100 µM
same,TGI,HCC 2998; read-out: TGI,2.6 to 3.47 µM
same,GI50,SF-539; read-out: GI50,0.304 to 0.471 µM
same,CC50,SF-539; [10],28.6 to 31.3 µM
same,TGI,SF-539; read-out: TGI,2.18 to 2.98 µM
same,GI50,Malme-3M; read-out: GI50,0.525 to 1.3 µM
same,CC50,Malme-3M; [10],> 100 µM
same,TGI,Malme-3M; read-out: TGI,2.76 to 4.16 µM
same,GI50,MDA-MB-435; read-out: GI50,0.32 to 0.699 µM
same,CC50,MDA-MB-435; [10],> 100 µM
same,TGI,MDA-MB-435; read-out: TGI,11.7 to 14 µM
same,GI50,ACHN [1],0.316 µM
same,TGI,ACHN [1]; read-out: TGI,> 100 µM
same,CC50,ACHN [1]; [9],> 100 µM
same,TGI,ACHN [1]; read-out: pTGI (converted),> 100 µM
same,TGI,MCF7; read-out: TGI,> 100 µM
same,CC50,MCF7; [9],> 100 µM
same,TGI,MCF7; read-out: pTGI (converted),> 100 µM
same,growth at 0.01 µM,NCI-H522,83 to 85%
same,growth at 0.01 µM,SF-295,90%
same,growth at 0.01 µM,SK-MEL-5,87 to 94%
same,growth at 0.01 µM,IGROV-1 [2],39 to 60%
same,growth at 0.01 µM,786-0,87 to 98%
same,growth at 0.01 µM,A498,88 to 102%
same,growth at 0.01 µM,DU-145 [3],91 to 94%
same,growth at 0.1 µM,K562 [4],35 to 41%
same,growth at 0.1 µM,COLO 205,35 to 63%
same,growth at 0.1 µM,U-251,40 to 45%
same,growth at 0.1 µM,SK-MEL-28,86 to 88%
same,growth at 1 µM,HT-29,9 to 13%
same,growth at 1 µM,KM12,25 to 27%
same,growth at 1 µM,ACHN [5],28%
same,growth at 1 µM,DU-145 [6],19 to 26%
same,growth at 10 µM,NCI-H226,6 to 10%
same,growth at 10 µM,NCI-H23,-16%
same,growth at 10 µM,HCT-116,3%
same,growth at 100 µM,CCRF-CEM,2 to 8%
same,growth at 100 µM,K562 [7],7 to 8%
same,growth at 100 µM,IGROV-1 [8],2 to 3%
same,pIC50,HMEC-1,7.74
